Assay results as given in ChEMBL document CHEMBL1129972 (J Med Chem, 1997).
Bridge positions count the residues as written; N and C are the ends. Square brackets hold non-standard residues; d marks the D form. Peptide text beside a SMILES is read from it. Pen = CC(C)(S)[C@H](N)C(=O)O; hCys = N[C@@H](CCS)C(=O)O

Tests used:
[1] = biological target: T1, Angiotensin II receptor (AT-1) type-1 (Rattus norvegicus, UniProt P29089+P25095); assay: Inhibitory concentration against [125 I]Ang II binding to rat pituitary membranes Angiotensin II receptor type 1 without 0.2% bovine serum albumin
T1 sequence (P29089 whole entry): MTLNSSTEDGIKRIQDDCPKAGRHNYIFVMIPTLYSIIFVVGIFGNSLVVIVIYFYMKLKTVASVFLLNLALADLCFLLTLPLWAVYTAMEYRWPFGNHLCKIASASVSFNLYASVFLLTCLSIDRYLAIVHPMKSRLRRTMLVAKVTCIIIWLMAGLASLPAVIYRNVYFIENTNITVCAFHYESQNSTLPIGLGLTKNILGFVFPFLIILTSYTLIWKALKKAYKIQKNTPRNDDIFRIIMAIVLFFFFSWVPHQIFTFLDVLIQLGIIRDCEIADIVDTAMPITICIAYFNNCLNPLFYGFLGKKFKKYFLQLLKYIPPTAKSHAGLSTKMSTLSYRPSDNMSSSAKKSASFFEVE
T1 sequence (P25095 whole entry): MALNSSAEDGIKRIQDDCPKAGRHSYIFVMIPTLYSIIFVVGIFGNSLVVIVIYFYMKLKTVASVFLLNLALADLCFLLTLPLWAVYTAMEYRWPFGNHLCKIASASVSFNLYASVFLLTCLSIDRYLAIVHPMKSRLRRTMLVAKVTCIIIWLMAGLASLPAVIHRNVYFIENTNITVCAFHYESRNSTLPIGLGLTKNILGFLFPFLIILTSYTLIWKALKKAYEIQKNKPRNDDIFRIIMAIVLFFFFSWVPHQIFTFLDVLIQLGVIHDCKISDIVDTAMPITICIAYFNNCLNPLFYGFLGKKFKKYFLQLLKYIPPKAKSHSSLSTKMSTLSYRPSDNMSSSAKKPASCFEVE

[2] = biological target: T1, Angiotensin II receptor (AT-1) type-1; assay: Inhibitory concentration against specific binding of [125 I]Ang II to rat pituitary membranes (Angiotensin II receptor, type 1) in presence of 0.2% bovine serum albumin; format: cell membranes, Membrane
Oryctolagus cuniculus [3] = species: Oryctolagus cuniculus; assay: Concentration which produces 50% of maximal contractile response at rabbit aorta strips; format: functional
In short: (§1)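 Thoracic aortic rings (2 mm) from male New Zealand white rabbits (2.5–3.5 kg, pentobarbitone-anesthetized) in Krebs' bicarbonate buffer, 38.5 °C, pH 7.4, 95% O2/5% CO2; isometric tension, 2 g resting, ~90 min equilibration with one 300 nM Ang II challenge. Control cumulative Ang II curve (3×10^-10–10^-7 M), then cumulative test-compound curve 3×10^-10–10^-5 M; response as % of control Ang II maximum.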

Oryctolagus cuniculus [4] = species: Oryctolagus cuniculus; assay: Contractile activity in isolated rabbit aortic rings; format: functional, Aorta; in short: as §1

SMILES	IC50 [1]	IC50 [2]	EC50 (Oryctolagus cuniculus [3])	pD2 (Oryctolagus cuniculus [4])
CC[C@H](C)[C@@H](C(=O)N[C@@H](Cc1c[nH]cn1)C(=O)N1CCC[C@H]1C(=O)N[C@@H](Cc1ccccc1)C(=O)O)N1CCC(CNC(=O)[C@H](CCCN=C(N)N)NC(=O)[C@@H](N)CC(=O)O)=C[C@H](Cc2ccc(O)cc2)C1=O	2 nM			
NC(N)=NCCC[C@H](NC(=O)[C@@H](N)CC(=O)O)C(=O)N[C@H]1CSSC[C@@H](C(=O)N[C@@H](Cc2c[nH]cn2)C(=O)N2CCC[C@H]2C(=O)N[C@@H](Cc2ccccc2)C(=O)O)NC(=O)[C@H](Cc2ccc(O)cc2)NC1=O (H-DRCYCHPF-OH; disulfide 3-5)	2.9 nM	28 nM		
CC[C@H](C)[C@@H](C(=O)N[C@@H](Cc1c[nH]cn1)C(=O)N1CCC[C@H]1C(=O)N[C@@H](Cc1ccccc1)C(=O)O)N1CCC(CNC(=O)[C@H](CCCN=C(N)N)NC(=O)[C@@H](N)CC(=O)O)=C[C@@H](Cc2ccc(O)cc2)C1=O	2.8 nM		830 nM	
CC[C@H](C)[C@H](NC(=O)[C@H](Cc1ccc(O)cc1)NC(=O)[C@@H](NC(=O)[C@H](CCCNC(=N)N)NC(=O)[C@@H](N)CC(=O)O)C(C)C)C(=O)N[C@@H](Cc1cnc[nH]1)C(=O)N1CCC[C@H]1C(=O)N[C@@H](Cc1ccccc1)C(=O)O [ANGIOTENSIN II]			2.6 nM	
NC(N)=NCCC[C@H](NC(=O)[C@@H](N)CC(=O)O)C(=O)N[C@H]1CCSSCC[C@@H](C(=O)N[C@@H](Cc2c[nH]cn2)C(=O)N2CCC[C@H]2C(=O)N[C@@H](Cc2ccccc2)C(=O)O)NC(=O)[C@H](Cc2ccc(O)cc2)NC1=O (H-DR[hCys]Y[hCys]HPF-OH; disulfide 3-5)	1.7 nM	15.4 nM		8.48
CC1(C)SSC(C)(C)[C@@H](C(=O)N[C@@H](Cc2c[nH]cn2)C(=O)N2CCC[C@H]2C(=O)N[C@@H](Cc2ccccc2)C(=O)O)NC(=O)[C@H](Cc2ccc(O)cc2)NC(=O)[C@H]1NC(=O)[C@H](CCCN=C(N)N)NC(=O)[C@@H](N)CC(=O)O (H-DR[Pen]Y[Pen]HPF-OH; disulfide 3-5)	0.9 nM	3.8 nM	217 nM	
CC[C@H](C)[C@@H](C(=O)N[C@@H](Cc1cnc[nH]1)C(=O)N1CCC[C@H]1C(=O)N[C@@H](Cc1ccccc1)C(=O)O)N1Cc2cc(NC(=O)[C@H](CCCN=C(N)N)NC(=O)[C@@H](N)CC(=O)O)ccc2[C@@H](Cc2ccc(O)cc2)C1=O	> 100000 nM			
CC[C@H](C)[C@@H](C(=O)N[C@@H](Cc1c[nH]cn1)C(=O)N1CCC[C@H]1C(=O)N[C@@H](Cc1ccccc1)C(=O)O)N1Cc2cc(NC(=O)[C@H](CCCN=C(N)N)NC(=O)[C@@H](N)CC(=O)O)ccc2[C@H](Cc2ccc(O)cc2)C1=O	> 100000 nM			
